{"data": "Published values gathered from unrelated publications", "action": "inhibitor", "rep main protease": "Replicase polyprotein 1ab, main protease (rep, Severe acute respiratory syndrome coronavirus 2, UniProt P0DTD1)", "rep papain-like protease": "Replicase polyprotein 1ab, papain-like protease (rep, Severe acute respiratory syndrome coronavirus 2, UniProt P0DTD1)", "note": "Lines come from different studies, so protocols differ."}
{"SMILES": "O=c1n(-c2ccc(F)cc2)nc2n1CCCN2", "target": "rep main protease", "test": "enzyme activity", "setting": "20 µM", "inhibition [%]": 10.2}
{"SMILES": "CCOC(=O)C(Cc1c[nH]c2ccccc12)NC(=O)CCC(=O)Nc1ccc(S(N)(=O)=O)cc1 (stereo not drawn)", "target": "rep main protease", "test": "enzyme activity", "setting": "100 µg/mL", "inhibition [%]": 0}
{"SMILES": "CCC(=O)Oc1cccc2c1C(=O)C=CC2=O", "target": "rep main protease", "test": "enzyme activity", "setting": "1 µM", "inhibition [%]": 96.5}
{"SMILES": "CN(C)C(=O)COC(=O)Cc1ccc(OC(=O)c2ccc(NC(=N)N)cc2)cc1", "target": "rep main protease", "test": "enzyme activity", "setting": "10 µM", "inhibition [%]": 6}
{"SMILES": "O=C1C=CC(=O)c2c(O)cccc21", "target": "rep main protease", "test": "enzyme activity", "setting": "0.1 µM", "inhibition [%]": 20.3}
{"SMILES": "CC(C)C[C@H](NC(=O)OCc1ccccc1)C(=O)N(C)N(C#N)CCC(N)=O", "target": "rep main protease", "test": "enzyme activity, fluorescence", "setting": "50 µM, pH 7.2", "inhibition [%]": 100}
{"SMILES": "COCOc1cc(C)cc2c1C(=O)C=CC2=O", "target": "rep main protease", "test": "enzyme activity", "setting": "0.1 µM", "inhibition [%]": 3}
{"SMILES": "COc1c(O)cc(O)c2c(=O)cc(-c3ccccc3)oc12", "target": "rep main protease", "test": "enzyme activity", "setting": "100 µM", "inhibition [%]": 3.6}
{"SMILES": "NC(=O)c1ccc(/C=C/C(=O)N2CCC[C@@]3(CCN(C(=O)[C@@H]4CC(=O)NC(=O)N4)C3)C2)cc1", "target": "rep main protease", "test": "enzyme activity", "setting": "5 µM", "inhibition [%]": 14.7}
{"SMILES": "NC(=S)NNc1ccc(S(N)(=O)=O)cc1", "target": "rep main protease", "test": "enzyme activity", "setting": "20 µM", "inhibition [%]": 42.1}
{"SMILES": "Cc1ccc(NC(=O)c2cc3c(=O)n4cccc(C)c4nc3n2C)cc1Cl", "target": "rep main protease", "test": "enzyme activity", "setting": "10 µM", "inhibition [%]": 16}
{"SMILES": "O=C(/C=C/c1ccc(O)c(O)c1)OC1CC(OC(=O)/C=C/c2ccc(O)c(O)c2)(C(=O)O)CC(O)C1O (stereo not drawn)", "target": "rep main protease", "test": "enzyme activity", "setting": "100 µM", "inhibition [%]": 87.3}
{"SMILES": "O=c1c(O)c(-c2ccc(O)c(O)c2)oc2cc(O)cc(O)c12", "target": "rep main protease", "test": "enzyme activity, FRET", "setting": "10 µM, 10 min", "inhibition [%]": "> 50"}
{"SMILES": "Cc1cccc2cc(/C=N\\c3ccc(-c4nc5ccccc5[nH]4)cc3)c(Cl)nc12", "target": "rep papain-like protease", "test": "enzyme activity", "setting": "10 µM", "inhibition [%]": 10.1}
{"SMILES": "C[C@@H]1O[C@@H](OC[C@H]2O[C@@H](OCCc3ccc(O)c(O)c3)[C@H](OC(=O)/C=C/c3ccc(O)c(O)c3)[C@@H](O)[C@@H]2O)[C@H](O)[C@H](O)[C@H]1O", "target": "rep main protease", "test": "enzyme activity", "setting": "10 µM", "inhibition [%]": 61.7}
{"SMILES": "Clc1nc2ccccc2cc1/C=N\\c1ccc(-c2nc3ccccc3[nH]2)cc1", "target": "rep papain-like protease", "test": "enzyme activity", "setting": "100 µM", "inhibition [%]": 25.3}
{"SMILES": "Cc1cccn2c(=O)c3cc(C(=O)Nc4ccc(N(C)C)cc4)n(C)c3nc12", "target": "rep main protease", "test": "enzyme activity", "setting": "100 µM", "inhibition [%]": 33}
{"SMILES": "CCOC(=O)COc1cc(C)cc2c1C(=O)C=CC2=O", "target": "rep main protease", "test": "enzyme activity", "setting": "1 µM", "inhibition [%]": 94.6}
{"SMILES": "CCN(CC)C(=S)SSC(=S)N(CC)CC", "target": "rep main protease", "test": "enzyme activity, fluorescence", "setting": "10 µM, pH 7.2", "inhibition [%]": 100}
{"SMILES": "Cn1c(C(=O)Nc2ccc(Cl)cc2)cc2c(=O)n3ccccc3nc21", "target": "rep main protease", "test": "enzyme activity", "setting": "10 µM", "inhibition [%]": 14}
{"SMILES": "O=C(NCc1ccccn1)Nc1csc2ccccc12", "target": "rep main protease", "test": "enzyme activity", "setting": "20 µM", "inhibition [%]": -3.23}
{"SMILES": "O=C(O)Cc1ccc(O)c([N+](=O)[O-])c1", "target": "rep main protease", "test": "enzyme activity, FRET", "setting": "10 µM, 10 min", "inhibition [%]": "< 25"}
{"SMILES": "N#CC(c1ccc2c(c1)OCO2)N(Cc1ccccc1)C(=O)c1sc2ccccc2c1Cl (stereo not drawn)", "target": "rep main protease", "test": "enzyme activity", "setting": "20 µM", "inhibition [%]": 8.09}
{"SMILES": "COc1cc(C[C@@H](C)[C@@H](C)Cc2cc(O)c(OC)c(OC)c2)cc(O)c1OC", "target": "rep main protease", "test": "enzyme activity, FRET", "setting": "8 µM", "inhibition [%]": 58}
{"SMILES": "Cc1cc(NC(=O)c2cc3c(=O)n4cccc(C)c4nc3n2C)ccc1Br", "target": "rep main protease", "test": "enzyme activity", "setting": "1 µM", "inhibition [%]": 14}
{"SMILES": "C[C@]1(C(=O)NC[C@H](NC(=O)c2cncc3[nH]ccc23)c2ccc3ccccc3c2)CCNC1=O", "target": "rep main protease", "test": "enzyme activity", "setting": "5 µM", "inhibition [%]": 13.7}
{"SMILES": "CN1CCc2cccc3c2[C@H]1Cc1ccc(O)c(O)c1-3", "target": "rep main protease", "test": "enzyme activity", "setting": "20 µM", "inhibition [%]": -23}
{"SMILES": "Cn1c(C(=O)Nc2ccc3c(c2)OCCO3)cc2c(=O)n3ccccc3nc21", "target": "rep main protease", "test": "enzyme activity", "setting": "1 µM", "inhibition [%]": 31}
{"SMILES": "NC(=O)c1c[nH]c(Cc2ccccc2)cc1=O", "target": "rep main protease", "test": "enzyme activity", "setting": "20 µM", "inhibition [%]": 10.9}
{"SMILES": "N#CSc1cc(SC#N)c(N)nc1N", "target": "rep main protease", "test": "enzyme activity", "setting": "20 µM", "inhibition [%]": 98.8}
{"SMILES": "COc1cc(-c2oc3cc(O)cc(O)c3c(=O)c2O)ccc1O", "target": "rep main protease", "test": "enzyme activity, FRET", "setting": "10 µM, 10 min", "inhibition [%]": "25 to 50"}
{"SMILES": "CC1(C)C=Cc2cc(-c3coc4cc(O)cc(O)c4c3=O)ccc2O1", "target": "rep main protease", "test": "enzyme activity", "setting": "8 µM", "inhibition [%]": 11.8}
{"SMILES": "COc1cc(O)cc(/C=C/c2ccc(O)cc2)c1", "target": "rep main protease", "test": "enzyme activity", "setting": "20 µM", "inhibition [%]": 38.1}
{"SMILES": "c1cc(CN2CCCNCCNCCCNCC2)ccc1CN1CCCNCCNCCCNCC1", "target": "rep main protease", "test": "enzyme activity in cells", "test system": "HEK-293T", "setting": "20 µM", "inhibition [%]": -0.49}
{"SMILES": "COc1cc(O)c2c(=O)c(O)c(-c3ccc(O)c(O)c3)oc2c1", "target": "rep main protease", "test": "enzyme activity", "setting": "20 µM", "inhibition [%]": 52}
{"SMILES": "O=C(O)[C@H]1O[C@@H](Oc2cc3oc(-c4ccccc4)cc(=O)c3c(O)c2O)[C@H](O)[C@@H](O)[C@@H]1O", "target": "rep main protease", "test": "enzyme activity", "setting": "100 µM", "inhibition [%]": 97.6}
{"SMILES": "COc1cc(C)cc2c1C(=O)C=CC2=O", "target": "rep main protease", "test": "enzyme activity", "setting": "10 µM", "inhibition [%]": 90.4}
{"SMILES": "O=C(NC[C@H](NC(=O)c1cncc2sccc12)c1ccc2ccccc2c1)c1cocn1", "target": "rep main protease", "test": "enzyme activity", "setting": "5 µM", "inhibition [%]": 19.1}
{"SMILES": "CC[C@H](NC(=O)OCc1ccccc1)C(=O)N[C@H](C(=O)N[C@@H](CC(C)C)C(=O)N(C)N(C#N)CCC(N)=O)C(C)(C)C", "target": "rep main protease", "test": "enzyme activity, fluorescence", "setting": "50 µM, pH 7.2", "inhibition [%]": 100}
{"SMILES": "Cc1ccc2nc(Cl)c(/C=N/NC(=O)c3ccncc3)cc2c1", "target": "rep papain-like protease", "test": "enzyme activity", "setting": "10 µM", "inhibition [%]": 9.2}
{"SMILES": "CCC(CC)COC(=O)[C@H](C)N[P@](=O)(OC[C@H]1O[C@@](C#N)(c2ccc3c(N)ncnn23)[C@H](O)[C@@H]1O)Oc1ccccc1", "target": "Replicase polyprotein 1ab, polymerase (rep, Severe acute respiratory syndrome coronavirus 2, UniProt P0DTD1)", "test": "enzyme activity in cells", "test system": "HEK-293T", "setting": "10 µM", "inhibition [%]": 87}
{"SMILES": "O=c1c(O)c(-c2cc(O)c(O)c(O)c2)oc2cc(O)ccc12", "target": "rep main protease", "test": "enzyme activity", "setting": "20 µM", "inhibition [%]": 94.9}
{"SMILES": "COc1cccc2c1C(=O)C(C(C)=O)=CC2=O", "target": "rep main protease", "test": "enzyme activity", "setting": "10 µM", "inhibition [%]": 96.1}
{"SMILES": "CCc1ccc(NC(=O)c2cc3c(=O)n4ccccc4nc3n2C)cc1", "target": "rep main protease", "test": "enzyme activity", "setting": "1 mM", "inhibition [%]": 76}
{"SMILES": "O=c1cc(-c2ccccc2)oc2cc(O)c(O)c(O)c12", "target": "rep main protease", "test": "enzyme activity", "setting": "10 µM", "inhibition [%]": 87}
{"SMILES": "CC(=O)Nc1ccc(-c2cnc(/N=C\\c3cc4ccccc4nc3Cl)s2)cc1", "target": "rep papain-like protease", "test": "enzyme activity", "setting": "100 µM", "inhibition [%]": 97.2}
{"SMILES": "O=c1cc(-c2ccc(O)cc2)oc2cc(O)c(O)c(O)c12", "target": "rep main protease", "test": "enzyme activity", "setting": "10 µM", "inhibition [%]": 90.7}
{"SMILES": "COc1ccc(OC)c2c1C(=O)C=CC2=O", "target": "rep main protease", "test": "enzyme activity", "setting": "10 µM", "inhibition [%]": 78.5}
{"SMILES": "C[C@@H]1O[C@@H](O[C@@H]2[C@@H](O)[C@H](OCCc3ccc(O)c(O)c3)O[C@H](CO)[C@H]2OC(=O)/C=C/c2ccc(O)c(O)c2)[C@H](O)[C@H](O)[C@H]1O", "target": "rep main protease", "test": "enzyme activity", "setting": "10 µM", "inhibition [%]": 34.6}
{"SMILES": "Cc1cc(OCc2ccccc2)c2c(c1)C(=O)C=CC2=O", "target": "rep main protease", "test": "enzyme activity", "setting": "1 µM", "inhibition [%]": 91.1}
{"SMILES": "S=c1[nH]c2ccccc2s1", "target": "rep main protease", "test": "enzyme activity", "setting": "20 µM", "inhibition [%]": 63.6}
